# Compound activity deposited in PubChem BioAssay by several laboratories.
# The full list was thinned out, with hits kept by preference.
# UPR CHOP act = activators of apoptotic CHOP UPR arm, primary screen, cell-based, CHO-CHOP luciferase reporter, luminescence, uHTS | UPR activation; percent of tunicamycin response over DMSO baseline | activation, % at 10 µM | 330,000 tested, 0.34% active | AID 449763, 2010;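 active means at 10 µM dose, activation of 40% or more, normalized to positive control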;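 further: 100% = tunicamycin at 10 µg/mL and 0% = DMSO alone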
#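 Assay system: CHO cells with stable CHOP pathway luciferase reporter; Buffer or medium: F12 plus 10% serum; Times: 16-18 h cell attachment, then 6 h compound exposure, 37 °C; Signal: luciferase luminescence; Read-out basis: percent activation relative to tunicamycin control; Control set: tunicamycin high control, DMSO low control.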
# XBP1 UPR activ = activators of adaptive XBP1 UPR arm, primary screen, cell-based, CHO-XBP1 luciferase reporter, luminescence, uHTS | IRE1-XBP1 UPR activation; percent of tunicamycin response, DMSO as zero | AID 463104, 2010 | activation, % at 20 µM | 330,000 tested, 0.33% active;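 active means versus positive control, 20 µM dose yields 30% or more activation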;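 further: 100% = tunicamycin at 10 µg/mL and 0% = DMSO only wells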
#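 Signal: luciferase luminescence; Assay system: CHO-XBP1 luciferase reporter cells; Amount: one thousand reporter cells per well; Dosing: 20 µM single concentration, DMSO 1%; Benchmarks: high control tunicamycin 10 µg/mL final, low control DMSO vehicle only; Schedule: 6 h compound exposure at 37 °C, 5% CO2; Evaluation: percent activation relative to tunicamycin reference.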
# CHOP inhibitor = inhibitors of CHOP promoter induction, primary screen, cell-based, unfolded protein response, luciferase reporter. CHO-K1 CHOP-promoter luciferase, tunicamycin-induced, 15-18 h. inhibition, % at 10 µM. 220,000 tested, 3.8% active. AID 2732, 2010;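 active means compounds that reduced the stress-induced luciferase reporter signal by more than about 70% of percent inhibition, limit read from the data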;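 further: 0% = tunicamycin plus vehicle and 100% = wells without tunicamycin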
# Bfl-1 A1 inh = caspase 3/7 activation in MEF A1-2A-BIM cells, primary screen, A1 inhibitor project, cell-based, luminescence, HTS; caspase activation, % (test concentration not listed); Caspase-Glo 3/7 luminescence, 3 h; percent of clofoctol response, vehicle zero; 330,000 tested, 0.066% active; AID 2462, 2010;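 active means over half of replicate activation scores above 10%, or exactly half above 10 with the replicate mean above 10; inconclusive means replicate mean below 10 yet half the replicates above 10; inactive means over half of replicates below 10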
# CHOP inh conf = retest of CHOP induction inhibitors, confirmation, cell-based | CHO-CHOP promoter luciferase reporter, tunicamycin-induced, luminescence | inhibition, % at 10 µM | AID 504437, 2011 | shares compounds with CHOP inhibitor | 2,100 tested, 45% active;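 active means mean of three repeat readings of reporter signal inhibition above a set limit, cut at about 70% in these data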;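 further: 0% = tunicamycin plus vehicle and 100% = wells lacking tunicamycin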
# CHOP UPR conf = activators of apoptotic CHOP UPR arm, confirmation, cell-based, CHO-CHOP luciferase reporter, single concentration | shares compounds with UPR CHOP act | CHO-CHOP cells, CHOP-luciferase reporter luminescence; percent of tunicamycin response, DMSO as zero | activation, % at 10 µM | 1,000 tested, 64% active | AID 463112, 2010; in the data active means activation above about 33%;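 further: 0% = DMSO wells and 100% = tunicamycin 10 µg/mL wells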
# UPR XBP1 confirm = IRE1-XBP1 UPR arm activators, confirmation, cell-based, CHO-XBP1 luciferase reporter, luminescence, single concentration; activation, % at 20 µM; 1,000 tested, 63% active; shares compounds with XBP1 UPR activ;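 active means reporter signal at least 30% of the positive control's activation in two or more of four replicate wells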;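 further: plate controls were DMSO negative control for no effect and tunicamycin 10 µg/mL positive control for full effect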
# The depositor's hits bear a star; u = inconclusive; x = no result shown.
SMILES,UPR CHOP act,XBP1 UPR activ,CHOP inhibitor,Bfl-1 A1 inh,CHOP UPR conf,others
O=C(CN1CCCCC1)Nc1c2c(nc3ccccc13)N(c1ccccc1)CC2,3,56*,86*,0,x,UPR XBP1 confirm=29
Cc1ccccc1-n1c(SCC(=O)Nc2ccccc2Cl)nc2n[nH]c(C)c2c1=N,3,5,x,1,x,
CN(/N=C\c1ccc(O)c(O)c1)c1nc(-c2ccccc2)cc(-c2ccccc2)n1,112*,66*,103*,2,93*,UPR XBP1 confirm=98*
Cc1ccc(/C=C2\CCC3=C2OC(N)=C(C#N)C3c2ccc(C)cc2)cc1 (configuration not stated),92*,13,98*,0,81*,CHOP inh conf=-75
CN(C)S(=O)(=O)c1ccc(C(=O)OCc2nnc(-c3ccccc3)o2)cc1,1,1,-12,0,x,
CCn1c(C)cs/c1=N\S(=O)(=O)c1ccccc1,-2,-1,x,0,x,
COc1ccc(-c2ccc(C#N)c(SCC(=O)Nc3sc4c(c3C#N)CCC4)n2)cc1OC,28,41*,102*,0,x,CHOP inh conf=16;UPR XBP1 confirm=56*
CN(CC(=O)Nc1ccc(Cl)cc1)S(=O)(=O)c1ccc2c(c1)n(C)c(=O)c(=O)n2C,-1,-4,x,-1,x,
CCOc1ccc(-n2nc3ccc(NC(=O)c4ccc5c(c4)OCCO5)cc3n2)cc1,73*,155*,76*,2,20,UPR XBP1 confirm=122*
CCn1c(=O)c(C(=O)Nc2ncccc2C)c(O)c2ccccc21,1,1,39,-1,x,
Fc1ccc(Nc2nc(NCc3ccco3)c3ccccc3n2)cc1,27,31*,97*,-1,x,CHOP inh conf=73*;UPR XBP1 confirm=33*
NCCOc1ccc(C23CC4CC(CC(C4)C2)C3)cc1,14,97*,105*,1,x,CHOP inh conf=-9;UPR XBP1 confirm=93*
COC(C(=O)Nc1ccc(C(N)=O)cc1)c1ccccc1 (configuration not stated),0,2,-2,-1,x,
O=C1C=CC(=O)N1c1cccc(-c2ccccc2)c1,82*,-7,20,13*,10,
COc1cc(N(C(=O)Cc2cccs2)C(C(=O)NC2CCCCC2)c2ccc(C)cc2)ccc1-n1cnnn1 (configuration not stated),-1,35*,105*,0,x,CHOP inh conf=92*;UPR XBP1 confirm=37*
CC(=O)Nc1ccc(NC(=O)c2ccccc2CC[N+](=O)[O-])cc1,0,-4,-11,1,x,
Cc1nc2scc(-c3ccccc3)c2c(=O)n1N=C1C=CC(=O)C=C1,90*,-7,110*,x,13,
O=C(O)c1cnn2c(-c3ccc(F)cc3)ccnc12,2,0,-13,0,x,
O=C(Nc1ccc(Cl)c([N+](=O)[O-])c1)c1ccc(NCCCN2CCOCC2)c([N+](=O)[O-])c1,0,42*,97*,-1,x,CHOP inh conf=-5;UPR XBP1 confirm=6
ClC1=C(Cl)C(Cl)=C(Cl)C1=C/C=C/c1ccccc1,55*,30,95*,2,29,
CCOC(=O)c1ccc(N2C(=O)C=CC2=O)cc1,47*,-4,112*,1,33*,CHOP inh conf=-37
Cc1cc(NC(=O)CSc2nnnn2C2CCCC2)no1,-2,1,-13,2,x,
O=C(NN1C(=O)/C(=C/c2ccc(O)c(O)c2)SC1=S)c1ccccc1,43*,59*,x,-1,2,UPR XBP1 confirm=57*
CC(C)c1nnc(NC(=O)c2cccc(NC(=O)C(F)(F)F)c2)s1,3,-4,7,1,x,
Cc1ccc(-c2cc(Cc3cccs3)c(=O)[nH]n2)cc1,4,2,18,-1,x,
SMILES,UPR CHOP act,XBP1 UPR activ,CHOP inhibitor,Bfl-1 A1 inh,CHOP UPR conf,others
O=C(NC(=S)Nc1ccc(NC(=O)c2cccs2)cc1)c1cc2ccccc2o1,57*,121*,76*,3,46*,UPR XBP1 confirm=106*
CCOc1ccc2nc(NC3=NC(c4ccc(OC)cc4)CC(=O)N3)nc(C)c2c1 (configuration not stated),30,133*,106*,-1,x,CHOP inh conf=-33;UPR XBP1 confirm=167*
CCOc1ccc(S(=O)(=O)Nc2cc(SCC(=O)O)c(O)c3ccccc23)cc1,x,x,x,0,x,
CCCCCCCCCCOC(=O)Cn1c(COc2ccc(Cl)cc2)[n+](C)c2ccccc21,-1,36*,x,1,x,UPR XBP1 confirm=36*
Cc1csc(NC(=O)C2CCCCC2C(=O)O)n1 (configuration not stated),1,-1,-30,1,x,
CSc1nc(-c2ccc(Cl)cc2)nn1S(=O)(=O)c1ccccc1,8,8,33,-1,x,
N#Cc1ccc(OCC(=O)n2cc(C(=O)c3cc(Cl)cc(Cl)c3O)cn2)cc1,1,1,4,1,x,
CC(NS(=O)(=O)c1ccc(F)cc1)C(c1cccs1)N1CCOCC1 (configuration not stated),0,-1,11,1,x,
O=[N+]([O-])c1ccccc1CCc1cnc(Cl)s1,3,2,x,1,x,
CSc1cc(-c2ccc(Cl)cc2)n(Cc2ccccc2)c(=O)c1C#N,44*,32*,101*,3,20,CHOP inh conf=29;UPR XBP1 confirm=25
CC(C)c1nc2sc3c(NCc4ccccc4)ncnc3c2c2c1COC(C)(C)C2,-3,7,65,-2,x,
Cc1cc(Nc2cccc([N+](=O)[O-])c2)n2c(nc3ccccc32)c1C#N,18,37*,103*,-2,x,CHOP inh conf=87*;UPR XBP1 confirm=12
Nc1c(Cl)cnn(-c2ccccc2)c1=O,1,-2,x,0,x,
O=C(Nc1ccc(C(F)(F)F)cc1)c1cc(-c2cccnc2)nc2ccc(Br)cc12,124*,91*,102*,-1,81*,CHOP inh conf=93*;UPR XBP1 confirm=90*
O=C(CSc1ccc2nnc(CCNC(=O)c3ccccc3)n2n1)NCc1ccc(F)cc1,-1,-5,x,-1,x,
Cc1cc(=O)[nH]c(Nc2cccc(F)c2)n1,1,-2,x,0,x,
Cc1ccc2oc(-c3cccc(NC(=O)c4ccc(Br)o4)c3)nc2c1,2,7,67,0,x,
CC(C)(C)C(=O)NC(=S)NNC(=O)C(c1ccccc1)c1ccccc1,12,43*,106*,0,x,CHOP inh conf=121*;UPR XBP1 confirm=48*
Cc1cc(NC(=O)CCS(=O)(=O)c2nc(-c3ccccc3)cc(C(F)(F)F)n2)no1,138*,-9,x,2,466*,CHOP inh conf=-229
O=C(O)CN1C(=O)c2ccc(Oc3cccc4c3C(=O)N(CC(=O)O)C4=O)cc2C1=O,2,-2,-8,0,x,
CCCCN(C(=O)CSCc1c(C)noc1C)c1c(N)n(CCC)c(=O)[nH]c1=O,2,-4,x,0,x,
COc1ccccc1C(=O)NC(=S)NNC(=O)c1sc2ccccc2c1Cl,48*,38*,89*,1,51*,UPR XBP1 confirm=53*
O=C(O)CCc1ccc(-c2ccc(Cl)cc2)n1CC(=O)Nc1ccccc1,-1,3,x,-1,x,
COc1ccc2nc(/C(C#N)=C\c3ccc(Oc4ccc([N+](=O)[O-])cn4)cc3)[nH]c2c1,98*,182*,71*,2,24,UPR XBP1 confirm=37*
